Shown are actives, neighbours in structure and some others; about 1.9% of the full set was active somewhere.
CR mimetic SO: lowers age-related superoxide in aged yeast cells; S. cerevisiae aged cells, superoxide DHE fluorescence; hits give low values; superoxide response (% of plate mean), % at 10 µM; 330,000 compounds, 0.18% hits; AID 2690;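 active means superoxide response under a set limit, about three screen SD below normal, cut at about 65% in these data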;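 further: yeast aged for seven days with compound at 30 °C before DHE staining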
proKLK7 act: proKLK7 (human) activation, primary screen | AID 652039 | 370,000 compounds, 0.9% hits | purified proKLK7, EDANS-DABCYL substrate fluorescence; 100% is mature enzyme control, 0% vehicle | activation, % at 7 µM | P49862;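 active means activation above the mean of all tested compounds plus 3 SD, computed per campaign excluding outliers beyond control limits, cut at about 13% in these data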
V-ATPase pH: alters yeast V-ATPase proton transport; response, % at 10 µM; S. cerevisiae, pHLuorin cytosolic pH fluorescence; 350,000 compounds, 0.37% hits; in the data active means response mostly above about 7.3%, no sharp cut-off; inactive means mostly below about 5.4%; further: actives read high
T cell modulator: T cell immune modulators affecting CD8 T cell-vesicle binding. 2C CD8+ T cell-vesicle binding, flow cytometry; hits give low values. response (vesicle binding), % at 7 µM. 330,000 compounds, 0.068% hits. AID 2052;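 active means response, share of CD8 T cells binding vesicles, and their 90th percentile fluorescence all below set limits, cut at about 80% in these data, passing the limit was not always enough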;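 further: values below 100% mean blocked vesicle binding to the CD8+ T cells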
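Incubation: binding step 1.5 h, 37 °C, antibody labelling 20 min, ice; system: murine 2C transgenic CD8+ T lymphocytes; technique: cytometric PE anti-B7-1 and Alexa647 anti-CD8 signals after 1% paraformaldehyde fixation; also added: QL9-charged Drosophila Ld/ICAM-1/B7-1 vesicles; control set: naked versus QL9-loaded vesicles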
Rce1 inhib: blocks yeast Ras-converting enzyme; Q03530; yeast membranes, quenched prenylated peptide cleavage fluorescence; calls only; 290,000 compounds, 0.27% hits; AID 2563;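 active means fall in fluorescence gain of 50% or more versus controls, with final raw signal at or below 3038400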
Target sequence (Q03530 whole entry, looked up): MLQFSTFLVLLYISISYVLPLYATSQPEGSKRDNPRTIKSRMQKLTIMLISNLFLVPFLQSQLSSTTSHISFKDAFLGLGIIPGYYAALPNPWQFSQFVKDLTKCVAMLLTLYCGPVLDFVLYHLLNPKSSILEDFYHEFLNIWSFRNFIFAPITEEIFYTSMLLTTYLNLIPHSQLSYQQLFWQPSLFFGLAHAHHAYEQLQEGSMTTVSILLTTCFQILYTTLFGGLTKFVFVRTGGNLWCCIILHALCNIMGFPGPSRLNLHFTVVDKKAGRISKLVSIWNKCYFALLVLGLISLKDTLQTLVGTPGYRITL
beta cell repl: MIN6 beta-cell proliferation induction; proliferation, % at 10 µM; 330,000 compounds, 0.29% hits; MIN6 cells proliferation, ATPlite luminescence, 48 h; cells starved in 0.2% serum; 100% = growth in 10% serum;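 active means compounds whose signal lies at least 3.5 SD above the mean of all wells on their plate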
VATPase regulator: modulates yeast V-ATPase proton transport. 980 compounds, 2% hits. response, % at 10 µM. S. cerevisiae pHLuorin cytosolic pH. shares compounds with V-ATPase pH; in the data active means response above about 24%
Large screens that a line does not name were inactive (follow-up assays come after a bar, where shown).

COCCCNC(=S)N/N=C/c1ccc(O)cc1	V-ATPase pH 13 | VATPase regulator inactive
O=C(Nc1ccc(N2CCOCC2)cc1Cl)C1CCN(C(=O)OCc2ccccc2)CC1	V-ATPase pH 10.3 | VATPase regulator inactive
COc1ccc(N2CCN(C(=O)c3ccc(S(=O)(=O)N4CCCCCC4)cc3)CC2)cc1	V-ATPase pH 12.9 (no result: CR mimetic SO, T cell modulator, Rce1 inhib) | VATPase regulator inactive
Cc1cccc(NC(=O)C(C)Sc2nnc(-c3cccnc3)o2)c1 (configuration not stated)	none (no result: Rce1 inhib)
Cc1cc(=O)[nH]n(CCO)c1=O	V-ATPase pH 13 (no result: Rce1 inhib) | VATPase regulator inactive
C=CCn1c(SC(C)C(=O)c2c(N)n(C)c(=O)n(C)c2=O)nnc1-c1ccoc1C (configuration not stated)	none (no result: Rce1 inhib)
COc1ccc(C2C(C(=O)N3CCN(c4ccccc4C)CC3)CC(=O)N2c2ccc(OC)cc2)cc1 (configuration not stated)	none (no result: CR mimetic SO, V-ATPase pH, T cell modulator, Rce1 inhib, beta cell repl)
CCOc1cc2[nH]c(=S)n(C3CC3)c(=O)c2cc1OCC	V-ATPase pH 12 | VATPase regulator inactive
O=C(CCc1ccc(S(=O)(=O)NC2CCCCC2)cc1)Nc1ccccc1	none
O=C(O)CCCCCCNS(=O)(=O)c1ccccc1	none
COc1ccc(C(=O)Oc2c(C)occc2=O)cc1OC	V-ATPase pH 21.0 | VATPase regulator inactive
CCOC(=O)Nc1ccc2c(c1)N(C(=O)CCN(CC)CC)c1ccccc1CC2	V-ATPase pH 7.8 | VATPase regulator inactive
CCCN1CCN(CCCNC(=O)c2cc3c(=O)[nH]c4ccccc4c3s2)CC1	none
O=S(=O)(c1ccccc1)N(CC(O)Cn1c2ccccc2c2ccccc21)c1ccccc1 (configuration not stated)	V-ATPase pH 7.8 | VATPase regulator inactive
O=C(O)CC(CNS(=O)(=O)c1ccccc1)c1ccccc1 (configuration not stated)	V-ATPase pH 7.1 | VATPase regulator inactive
Cc1cc(N2CCN(c3ccccn3)CC2)n2nc(C)nc2n1	V-ATPase pH 8.4 | VATPase regulator inactive
CCC(C(=O)O)N1C(=O)C2CCCCC2C1=O (configuration not stated)	none
CCc1cc(C(=O)OC)c(NC(=O)CN2CCN(C(=O)c3ccco3)CC2)s1	none
O=C(COC(=O)/C=C/c1ccccc1Cl)NC(=O)Cc1ccccc1	V-ATPase pH 9.9 | VATPase regulator inactive
COC(=O)c1cc(S(=O)(=O)Nc2cccc(C)c2C)cn1C	V-ATPase pH 11.4 | VATPase regulator inactive
CCCCCCSc1nsc(NC(C)=O)n1	V-ATPase pH 11 | VATPase regulator inactive
O=C(COC(=O)CCC(=O)c1ccc(F)cc1)NCCc1ccccc1	none (no result: Rce1 inhib) | VATPase regulator inactive
CN(C)Cc1c(C(C)(C)O)[nH]c2cc(F)ccc12	none (no result: CR mimetic SO, V-ATPase pH, T cell modulator, Rce1 inhib, beta cell repl)
O=S(=O)(O)c1cc(O)ccc1O	V-ATPase pH 15.1 (no result: Rce1 inhib) | VATPase regulator inactive
CCOC(=O)c1c(C)nc2ccccc2c1-c1ccccc1	none
O=C(O)C1CC(O)CN1S(=O)(=O)c1ccc2ccccc2c1 (configuration not stated)	none (no result: Rce1 inhib)
COc1ccc(S(=O)(=O)N(CC(=O)N2CCN(C)CC2)c2ccc(C)cc2)cc1OC	V-ATPase pH 12 | VATPase regulator inactive
COc1cccc(CNC(=O)CCC2CCCN(C(=O)c3ccc(C)nc3)C2)c1 (configuration not stated)	V-ATPase pH 9.9 | VATPase regulator inactive
C[C@H](CO)N1C[C@H](C)[C@H](CN(C)C(=O)Nc2ccc(C(C)(C)C)cc2)OCc2cnnn2CCCC1=O	none (no result: CR mimetic SO, T cell modulator, Rce1 inhib, beta cell repl)
Cc1c(C(=O)NN)nn(-c2ccc(Cl)cc2)c(=O)c1C#N	none | VATPase regulator inactive
CCN(C(=O)COC(=O)c1cc2ccccc2cc1O)C1CCS(=O)(=O)C1 (configuration not stated)	none
CCn1c(COc2ccccc2)nnc1SCC(=O)Nc1ccc(S(=O)(=O)Nc2cc(C)nc(C)n2)cc1	none (no result: CR mimetic SO, V-ATPase pH, T cell modulator, Rce1 inhib, beta cell repl)
Cc1cc(C(=O)Nc2cccc3c2O[C@H](CN(C)CC2CC2)[C@@H](C)CN([C@H](C)CO)C3=O)n(C)n1	none (no result: Rce1 inhib)
CCOC(=O)c1[nH]c2ccccc2c1NC(=O)c1nonc1C	none | VATPase regulator inactive
OCCCn1c(-c2ccccc2)csc1=Nc1ccccc1	V-ATPase pH 8.0 | VATPase regulator inactive
CCN(CC)C(=O)c1ncn2c1C(=O)N(C)CC2	none (no result: CR mimetic SO, V-ATPase pH, T cell modulator, Rce1 inhib, beta cell repl)
CCOc1cc(/C=C/C(=O)c2ccc3c(c2)OCCO3)ccc1OCC(=O)N(C)C	V-ATPase pH 15 | VATPase regulator inactive

High-throughput results as filed in PubChem.
